Data published in ChEMBL document CHEMBL4014270, “Aedes aegypti Larvicidal Sesquiterpene Alkaloids from Maytenus oblongata” (J Nat Prod, 2017).

Columns and labels:
Aedes aegypti [1] = test: Larvicidal activity against Aedes aegypti Paea assessed as mortality after 24 hrs by tube assay; format: functional; conditions: read-out: LD50 (the source's name)
Procedure, shortened: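 Tube assay on late third- or early fourth-instar larvae of the insecticide-susceptible Paea strain, kept at 28 ± 2 °C and 80 ± 20% RH. Compound in ethanol was added at five concentrations from 1 to 10 μg/mL, 10 tubes of 5 larvae each, in distilled water, with ethanol controls.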

MRC5 [2] = test: Cytotoxicity against human MRC5 cells assessed as mortality at 10 ug/ml relative to control; format: cell-based
Procedure, shortened: (§1)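 MRC5 cells (normal lung tissue from a fetus), exposed to the test material at 1 or 10 μg/mL, with mortality scored against control. The method follows a previously published cytotoxicity procedure, with docetaxel as positive control.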

MRC5 [3] = test: Cytotoxicity against human MRC5 cells assessed as mortality at 1 ug/ml relative to control; format: cell-based; procedure, shortened: as §1
Aedes aegypti [4] = test: Larvicidal activity against Aedes aegypti Paea assessed as mortality at 50 ug/ml after 24 hrs by tube assay relative to control; format: functional
Aedes aegypti [5] = test: Larvicidal activity against Aedes aegypti Cayenne assessed as mortality at 50 ug/ml after 24 hrs by tube assay relative to control; format: functional

Row | SMILES | LC50 (Aedes aegypti [1]) | mortality (MRC5 [2]) | mortality (MRC5 [3]) | mortality at 50 µg/mL (Aedes aegypti [4]) | mortality at 50 µg/mL (Aedes aegypti [5])
1 | CC(=O)OC[C@]12[C@H](OC(=O)c3ccccc3)[C@H](OC(C)=O)[C@H]3OC(=O)C(C)(O)CCc4ncccc4C(=O)OC[C@@]4(C)O[C@@]1([C@H]3C)[C@@H](OC(C)=O)[C@@H]4C(=O)[C@@H]2OC(C)=O (stereo partly drawn) | 9.4 µM | 15% | 15% |  | 
2 | CC(=O)O[C@@]12CO[C@@H]1C[C@H](O)[C@@]1(C)C(=O)[C@H](O)C3=C(C)[C@@H](OC(=O)[C@H](O)[C@@H](NC(=O)OC(C)(C)C)c4ccccc4)C[C@@](O)([C@@H](OC(=O)c4ccccc4)[C@H]21)C3(C)C [DOCETAXEL ANHYDROUS] |  |  | 0.0005% |  | 
3 | CC(=O)OC[C@]12[C@H](OC(C)=O)[C@H](OC(=O)c3ccccc3)[C@H]3OC(=O)C(C)(O)CCc4ccncc4C(=O)OC[C@@]4(C)O[C@@]1([C@H]3C)[C@@H](OC(C)=O)[C@@H]4[C@@H](OC(C)=O)[C@@H]2OC(C)=O (stereo partly drawn) | > 10 µM | 17% | 15% |  | 
4 | CC(=O)OC[C@]12[C@H](OC(C)=O)[C@H](OC(C)=O)[C@H]3OC(=O)C(C)(O)CCc4ncccc4C(=O)OC[C@@]4(C)O[C@@]1([C@H]3C)[C@@H](OC(C)=O)[C@@H]4C(=O)[C@@H]2OC(C)=O (stereo partly drawn) | > 10 µM | 38% | 24% |  | 
5 | CC(=O)OC[C@]12[C@H](OC(=O)c3ccccc3)[C@H](OC(=O)c3ccccc3)[C@H]3OC(=O)C(C)(O)CCc4ncccc4C(=O)OC[C@@]4(C)O[C@@]1([C@H]3C)[C@@H](OC(C)=O)[C@@H]4C(=O)[C@@H]2OC(C)=O (stereo partly drawn) | 2.7 µM | 21% | 18% |  | 
6 | C[C@H]1C(=O)CC[C@@H]2[C@]1(C)CC[C@H]1[C@@]2(C)C[C@H](O)[C@@]2(C)[C@@H]3CC(C)(C)CC[C@]3(C)[C@@H](O)C[C@]12C | > 10 µM | 48% | 16% |  | 
7 | CC1(C)[C@H](C(=O)O[C@H](C#N)c2cccc(Oc3ccccc3)c2)[C@@H]1C=C(Br)Br [DELTAMETHRIN] |  |  |  | 100% | 26%
